Results published in ChEMBL document CHEMBL5303300, “EUbOPEN Chemogenomics Library - Multiplex” (2023).
Several values for one entry are separate records, joined by “and”; a condition that tells them apart may be missing. Equal entries are not always repeated.

Tested on: U2OS
Assay: Multiplex assay against U2OS
Format: toxicity, cell-based
Conditions: human, number of replicates 2
Method in brief: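 On a CQ1 microscope at 37°C and 5% CO2, live cells were imaged after compound addition. They had been stained at seeding with Hoechst33342, BioTracker Green Microtubule Cytoskeleton Dye, MitoTracker Red and Annexin V Alexa Fluor 680. CellPathfinder machine-learning gating assigned cells to Hoechst high-intensity objects or normal cells, normal cells to healthy, pyknosed or fragmented nuclei, and pyknosed cells to mitotic or apoptotic. Tubulin, mitochondrial-mass and membrane-permeability phenotypes are per cents of healthy-nucleus cells.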

[1] = 12 h, 1 µM, compound concentration 1 uM
[2] = 12 h, 10 µM, compound concentration 10 uM
[3] = 24 h, 1 µM, compound concentration 1 uM
[4] = 24 h, 10 µM, compound concentration 10 uM
[5] = 48 h, 1 µM, compound concentration 1 uM
[6] = 48 h, 10 µM, compound concentration 10 uM

Compound: Cc1ccc2c(c1CCC(=O)O)CC[C@@H](NS(=O)(=O)c1ccc(Cl)cc1)C2 [TERUTROBAN]
- Population Apoptotic (%) [1]: 44% and 33%
- Population Healthy Nuclei (%) [1]: 83% and 55%
- Population Hoechst High Intensity Objects (%) [1]: 0%
- Population Membrane Permeable-Phenotype (%) [1]: 1% and 0%
- Population Mitochondria Different-Phenotype (%) [1]: 1% and 0%
- Population Mitotic Cells (%) [1]: 56% and 66%
- Population Normal (%) [1]: 100%
- Population Pyknosed Nuclei (%) [1]: 11% and 7%
- Population Tubulin-Different-Phenotype (%) [1]: 92% and 47%
- Population Apoptotic (%) [2]: 44% and 50%
- Population Fragmented Nuclei (%) [2]: 8% and 2%
- Population Healthy Nuclei (%) [2]: 76% and 86%
- Population Hoechst High Intensity Objects (%) [2]: 0%
- Population Membrane Permeable-Phenotype (%) [2]: 4% and 2%
- Population Mitochondria Different-Phenotype (%) [2]: 2% and 0%
- Population Mitotic Cells (%) [2]: 55% and 50%
- Population Normal (%) [2]: 100%
- Population Pyknosed Nuclei (%) [2]: 15% and 10%
- Population Tubulin-Different-Phenotype (%) [2]: 73% and 87%
- Population Apoptotic (%) [3]: 50% and 61%
- Population Healthy Nuclei (%) [3]: 61% and 87%
- Population Hoechst High Intensity Objects (%) [3]: 0%
- Population Membrane Permeable-Phenotype (%) [3]: 0% and 1%
- Population Mitochondria Different-Phenotype (%) [3]: 0%
- Population Mitotic Cells (%) [3]: 50% and 38%
- Population Normal (%) [3]: 100%
- Population Pyknosed Nuclei (%) [3]: 5% and 8%
- Population Tubulin-Different-Phenotype (%) [3]: 66% and 92%
- Population Apoptotic (%) [4]: 66% and 62%
- Population Fragmented Nuclei (%) [4]: 9% and 2%
- Population Healthy Nuclei (%) [4]: 81% and 87%
- Population Hoechst High Intensity Objects (%) [4]: 0%
- Population Membrane Permeable-Phenotype (%) [4]: 5% and 0%
- Population Mitochondria Different-Phenotype (%) [4]: 3% and 0%
- Population Mitotic Cells (%) [4]: 33% and 37%
- Population Normal (%) [4]: 100%
- Population Pyknosed Nuclei (%) [4]: 8% and 10%
- Population Tubulin-Different-Phenotype (%) [4]: 75% and 92%
- Population Apoptotic (%) [5]: 37% and 58%
- Population Healthy Nuclei (%) [5]: 66% and 91%
- Population Hoechst High Intensity Objects (%) [5]: 0%
- Population Membrane Permeable-Phenotype (%) [5]: 2%
- Population Mitochondria Different-Phenotype (%) [5]: 0%
- Population Mitotic Cells (%) [5]: 62% and 41%
- Population Normal (%) [5]: 100%
- Population Pyknosed Nuclei (%) [5]: 11% and 5%
- Population Tubulin-Different-Phenotype (%) [5]: 73% and 94%
- Population Apoptotic (%) [6]: 25% and 57%
- Population Fragmented Nuclei (%) [6]: 3% and 1%
- Population Healthy Nuclei (%) [6]: 85% and 91%
- Population Hoechst High Intensity Objects (%) [6]: 0%
- Population Membrane Permeable-Phenotype (%) [6]: 4% and 1%
- Population Mitochondria Different-Phenotype (%) [6]: 4% and 0%
- Population Mitotic Cells (%) [6]: 75% and 42%
- Population Normal (%) [6]: 100%
- Population Pyknosed Nuclei (%) [6]: 10% and 6%
- Population Tubulin-Different-Phenotype (%) [6]: 72% and 93%

Compound: COc1ccc(-c2cc3c(C)nc(N)nc3n([C@H]3CC[C@H](OCCO)CC3)c2=O)cn1 [PF-04691502]
- Population Apoptotic (%) [1]: 50% and 76%
- Population Healthy Nuclei (%) [1]: 57% and 78%
- Population Hoechst High Intensity Objects (%) [1]: 0%
- Population Membrane Permeable-Phenotype (%) [1]: 10% and 2%
- Population Mitochondria Different-Phenotype (%) [1]: 0% and 1%
- Population Mitotic Cells (%) [1]: 50% and 23%
- Population Normal (%) [1]: 100%
- Population Pyknosed Nuclei (%) [1]: 6% and 12%
- Population Tubulin-Different-Phenotype (%) [1]: 84% and 83%
- Population Apoptotic (%) [2]: 88% and 83%
- Population Fragmented Nuclei (%) [2]: 25% and 13%
- Population Healthy Nuclei (%) [2]: 46% and 54%
- Population Hoechst High Intensity Objects (%) [2]: 3% and 2%
- Population Membrane Permeable-Phenotype (%) [2]: 0% and 7%
- Population Mitochondria Different-Phenotype (%) [2]: 0% and 3%
- Population Mitotic Cells (%) [2]: 11% and 16%
- Population Normal (%) [2]: 96% and 97%
- Population Pyknosed Nuclei (%) [2]: 28% and 32%
- Population Tubulin-Different-Phenotype (%) [2]: 80% and 50%
- Population Apoptotic (%) [3]: 60% and 76%
- Population Fragmented Nuclei (%) [3]: 19% and 10%
- Population Healthy Nuclei (%) [3]: 66% and 75%
- Population Hoechst High Intensity Objects (%) [3]: 0%
- Population Membrane Permeable-Phenotype (%) [3]: 0% and 2%
- Population Mitochondria Different-Phenotype (%) [3]: 0% and 1%
- Population Mitotic Cells (%) [3]: 40% and 23%
- Population Normal (%) [3]: 100% and 99%
- Population Pyknosed Nuclei (%) [3]: 13% and 14%
- Population Tubulin-Different-Phenotype (%) [3]: 91% and 84%
- Population Apoptotic (%) [4]: 84% and 69%
- Population Fragmented Nuclei (%) [4]: 12% and 17%
- Population Healthy Nuclei (%) [4]: 46% and 50%
- Population Hoechst High Intensity Objects (%) [4]: 2%
- Population Membrane Permeable-Phenotype (%) [4]: 20% and 40%
- Population Mitochondria Different-Phenotype (%) [4]: 7% and 15%
- Population Mitotic Cells (%) [4]: 15% and 30%
- Population Normal (%) [4]: 97%
- Population Pyknosed Nuclei (%) [4]: 41% and 32%
- Population Tubulin-Different-Phenotype (%) [4]: 59% and 65%
- Population Apoptotic (%) [5]: 80% and 82%
- Population Fragmented Nuclei (%) [5]: 10% and 8%
- Population Healthy Nuclei (%) [5]: 80% and 69%
- Population Hoechst High Intensity Objects (%) [5]: 0%
- Population Membrane Permeable-Phenotype (%) [5]: 7% and 5%
- Population Mitochondria Different-Phenotype (%) [5]: 5% and 4%
- Population Mitotic Cells (%) [5]: 20% and 17%
- Population Normal (%) [5]: 100% and 99%
- Population Pyknosed Nuclei (%) [5]: 10% and 21%
- Population Tubulin-Different-Phenotype (%) [5]: 82% and 85%
- Population Apoptotic (%) [6]: 66% and 85%
- Population Fragmented Nuclei (%) [6]: 19% and 10%
- Population Healthy Nuclei (%) [6]: 22% and 26%
- Population Hoechst High Intensity Objects (%) [6]: 0% and 4%
- Population Membrane Permeable-Phenotype (%) [6]: 62% and 35%
- Population Mitochondria Different-Phenotype (%) [6]: 37% and 18%
- Population Mitotic Cells (%) [6]: 33% and 14%
- Population Normal (%) [6]: 100% and 95%
- Population Pyknosed Nuclei (%) [6]: 58% and 63%
- Population Tubulin-Different-Phenotype (%) [6]: 87% and 70%
